T cruzi growth-1 = inhibitors of T. cruzi proliferation; T. cruzi beta-gal in NIH3T3, GalScreen luminescence, 90 h; inhibition, % at 8.34 µM; 77,000 tested, 5.9% active;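 active means mean inhibition above about 93%, with at least 55% of replicates each passing it, limit read from the data, passing the limit was not always enough; inconclusive means only one of those two conditions holds; inactive means neither condition holds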
KDM4C inh = inhibitors of human demethylase GASC-1 KDM4C; Q9H3R0; GST-KDM4C 2-372, H3K9me3 peptide, LANCE TR-FRET; inhibition, % at 12.5 µM; 96,000 tested, 0.15% active; AID 720574;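 active means mean replicate inhibition above about 25%, with at least 55% of replicates also reaching it, limit read from the data, passing the limit was not always enough; inconclusive means only one of those two conditions met; inactive means neither condition met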
Target sequence (Q9H3R0 2-372 limits assumed): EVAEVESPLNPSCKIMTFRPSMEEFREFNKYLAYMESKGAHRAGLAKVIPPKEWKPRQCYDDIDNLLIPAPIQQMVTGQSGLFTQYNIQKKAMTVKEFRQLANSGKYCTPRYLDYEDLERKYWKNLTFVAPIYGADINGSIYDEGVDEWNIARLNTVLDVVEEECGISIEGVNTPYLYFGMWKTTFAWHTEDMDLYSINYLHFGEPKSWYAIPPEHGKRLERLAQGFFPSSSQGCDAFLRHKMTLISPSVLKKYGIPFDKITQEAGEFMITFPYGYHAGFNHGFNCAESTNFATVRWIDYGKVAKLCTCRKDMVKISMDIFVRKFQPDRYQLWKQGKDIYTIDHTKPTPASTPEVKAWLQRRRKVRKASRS
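Compound: one test concentration per compound; Material: GST-GASC-1 enzyme fragment 2-372; Amount: GASC-1 enzyme at 10 nM final in reaction; Also added: H3K9me3 peptide substrate, Fe(II), 2-oxoglutarate; Technique: LANCE TR-FRET; Times: 30 min demethylation and 1 h detection at room temperature.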
IDH1 mut inh = inhibitors of human IDH1 R132H; O75874; IDH1 R132H reductase, diaphorase/resazurin fluorescence, 60 min; inhibition, % at 10 µM; 70,000 tested, 0.18% active; in the data active means inhibition above about 34%; inconclusive means no clear call, values can overlap the other calls; inactive means below about 11%;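 further: 0% = DMSO and 100% = no enzyme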
Pf Dd2 growth = blocks growth of Plasmodium falciparum Dd2 parasites. P. falciparum Dd2 growth, SYBR Green, 72 h; stronger effect = lower value. activity change, % at 10 µM. 94,000 tested, 2.3% active. AID 1159554; in the data active means activity change below about -80%; inconclusive means no clear call, values can overlap the other calls
T cruzi growth-2 = Trypanosoma cruzi proliferation inhibition. AID 651739. T. cruzi beta-gal in NIH3T3, GalScreen luminescence, 90 h. shares compounds with T cruzi growth-1. inhibition, % at 8.35 µM. 5,600 tested, 72% active;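 active means mean replicate inhibition above about 95% and at least 55% of replicates individually reaching it, limit read from the data; inconclusive means only one of the two criteria is met; inactive means neither criterion is met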
T cruzi growth-3 = inhibitors of T. cruzi proliferation; shares compounds with T cruzi growth-1; T. cruzi beta-gal in NIH3T3, GalScreen luminescence, 90 h; inhibition, % at 2.09 µM; 5,600 tested, 21% active; AID 651740;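 active means mean inhibition above about 95%, with at least 55% of replicates also reaching it, limit read from the data; inconclusive means meets just one of the two conditions; inactive means meets neither condition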;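 further: plate controls were neutral control median for no effect and positive control median for full effect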
3T3 cytotox = kills mouse NIH/3T3 fibroblasts. 5,600 tested, 14% active. NIH/3T3 viability, CellTiter-Glo ATP luminescence, 90 h. shares compounds with T cruzi growth-1. cytotoxicity (signal decrease), % at 8.35 µM;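 active means mean signal decrease across replicates above about 35% based on untreated-well scatter, with enough replicates individually passing, limit read from the data; inconclusive means no rule stated though some were filed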;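 further: 0% = median of neutral control wells and 100% = median of positive control wells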
NIH3T3 tox 2 = NIH/3T3 (mouse) viability loss; 5,600 tested, 56% active; inhibition, % at 24.9 µM; shares compounds with T cruzi growth-1; NIH/3T3 viability, CellTiter-Glo ATP luminescence, 90 h;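 active means mean loss of cell viability signal at or above a set limit, and enough replicates individually reaching it; inconclusive means meets only the mean limit or only the replicate share; inactive means meets neither condition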;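 further: 0% = median of neutral control wells and 100% = median of positive control wells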
Starred values were filed as active, the others as inactive; u = inconclusive; x = no result given; ! = repeats disagree. Only some compounds are listed: those with a hit (about 5.8% of all), similar ones and a draw of the others.

SMILES	T cruzi growth-1	KDM4C inh	IDH1 mut inh	Pf Dd2 growth	T cruzi growth-2	T cruzi growth-3	3T3 cytotox	NIH3T3 tox 2
CC(C)C#Cc1ccc([C@@H]2[C@@H](C#N)N(C(=O)c3cccc(F)c3)[C@H]2CO)cc1	97*	-2	x	-60	103*	81	10	32
CC(C)C#Cc1ccc2c(c1)O[C@@H](CN(C)C(=O)c1cccc(F)c1)[C@@H](C)CN([C@H](C)CO)S2(=O)=O	105*	-1	-5	-67	102*	61	15	54*
CC(C)NC(=O)N(C)C[C@H]1Oc2ncc(C#CC3(O)CCCC3)cc2C(=O)N([C@@H](C)CO)C[C@H]1C	-9	0	0	32	x	x	x	x
COc1ccc(NC(=O)Nc2ccc3c(c2)C(=O)N([C@@H](C)CO)C[C@@H](C)[C@H](CN(C)Cc2ccc(C(F)(F)F)cc2)O3)cc1	111*	-1	3	-11	104*	-7	u	97*
C/C=C/c1ccc([C@H]2[C@H](CO)N3CCCCN(S(=O)(=O)c4cccc(C)c4)C[C@@H]23)cc1	118*	0	x	-10	107*	75	27	105*
O=C(Nc1ccc(F)cc1)N1CCCCN2[C@H](C1)[C@H](c1ccc(C#CC3CC3)cc1)[C@@H]2CO	122*	-1	x	-47	100*	34	26	23
COCC(=O)N1CC[C@@H]2[C@H]1c1cc(-c3ccccc3)ccc1N(C)[C@H]2CO	105*	0	x	-6	102*	85	-9	2
C[C@H](CO)N1C[C@H](C)[C@@H](CN(C)Cc2ccccc2)Oc2ccc(NS(=O)(=O)c3ccc(Cl)cc3)cc2CC1=O	95	-1	0	-58	x	x	x	x
C[C@@H]1CN([C@H](C)CO)S(=O)(=O)c2ccc(-c3ccncc3)cc2O[C@@H]1CN(C)S(=O)(=O)c1ccccc1F	x	1	0	-30	x	x	x	x
N#Cc1ccc(-c2ccc([C@H]3[C@@H](CO)N4CCCCN(S(=O)(=O)c5ccccc5)C[C@H]34)cc2)cc1	117*	0	x	-54	113*	83	18	71*
COc1ccc(S(=O)(=O)N(C)C[C@H]2OCCCC[C@H](C)Oc3ccc(NC(=O)Nc4cccc5ccccc45)cc3C(=O)N([C@@H](C)CO)C[C@@H]2C)cc1	75	-4	x	-71	x	x	x	x
C[C@H]1CCCCO[C@@H](CN(C)C(=O)NC2CCCCC2)[C@@H](C)CN([C@@H](C)CO)C(=O)c2cc(NC(=O)Nc3ccccc3)ccc2O1	110*	-2	x	-71	111*	9	-18	-4
C[C@@H]1CCCCO[C@@H](CN(C)C(=O)Nc2cccc3ccccc23)[C@H](C)CN([C@H](C)CO)C(=O)c2cc(NS(=O)(=O)c3cccs3)ccc2O1	105*	-2	x	-24	105*	106*	-33	-17
O=C(CCCN1C(=O)c2ccccc2C1=O)Nc1ccc(Nc2ccccc2)cc1	x	x	0	x	x	x	x	x
c1cc(-c2ccc(C3[C@H]4CNC[C@@H]3N4CC3CCOCC3)cc2)ccn1 (stereo partly specified)	x	3	x	23	x	x	x	x
CC(=O)OC[C@@]12C(=O)C[C@@H](C)[C@]3(C[C@@H](c4ccoc4)OC3=O)[C@H]1CC[C@H](OC(C)=O)[C@]21CO1	x	x	0	x	x	x	x	x
COc1cc(NC(=O)CN(C)S(=O)(=O)c2ccc(Br)cc2)c(OC)cc1Cl	x	x	0	x	x	x	x	x
C[C@H]1CN([C@@H](C)CO)C(=O)c2c(c3ccccc3n2C)-c2ccccc2CO[C@@H]1CN(C)Cc1ccccc1	x	-1	x	-77	x	x	x	x
C[C@@H]1CN([C@@H](C)CO)S(=O)(=O)c2ccc(-c3ccncc3)cc2O[C@H]1CN(C)C	98*	-1	-7	11	97*	15	2	19
CC(=O)N1CCCCN2[C@H](C1)[C@@H](c1ccc(C#Cc3ccccc3F)cc1)[C@@H]2CO	112*	0	x	-21	u	28	30	106*
C[C@H](CO)N1C[C@H](C)[C@H](CN(C)S(=O)(=O)c2ccccc2F)Oc2cc(-c3ccccc3)ccc2S1(=O)=O	120*	1	-1	-35	100*	90	u	45*
OC[C@H]1[C@@H](c2ccc(C#CC3(O)CCCC3)cc2)[C@@H]2CN(Cc3cncnc3)CCCCN12	22	0	x	4	x	x	x	x
C[C@H](CO)N1C[C@H](C)[C@H](CN(C)S(=O)(=O)c2ccc(F)cc2)Oc2cc(Br)ccc2S1(=O)=O	98*	-2	-6	-7	100*	29	33	65*
C[C@@H]1CN([C@H](C)CO)S(=O)(=O)c2ccc(C3=CCCCC3)cc2O[C@@H]1CN(C)Cc1ccccc1	125*	-1	2	-62	97*	102*	26	105*
COc1ccc(NC(=O)Nc2ccc3c(c2)C(=O)N([C@H](C)CO)C[C@H](C)[C@H](CN(C)C(=O)Nc2ccc(OC)cc2)OCCCC[C@H](C)O3)cc1	u	0	x	33	103*	22	-4	5
SMILES	T cruzi growth-1	KDM4C inh	IDH1 mut inh	Pf Dd2 growth	T cruzi growth-2	T cruzi growth-3	3T3 cytotox	NIH3T3 tox 2
COc1ccc(NC(=O)Nc2ccc3c(c2)C(=O)N([C@@H](C)CO)C[C@H](C)[C@H](CN(C)C(=O)Cc2ccccc2)OCCCC[C@H](C)O3)cc1	u	0	x	-66	112*	-4	-10	3
C[C@@H]1CCCCO[C@@H](CN(C)C(=O)Nc2ccc3c(c2)OCO3)[C@@H](C)CN([C@H](C)CO)C(=O)c2cc(N(C)C)ccc2O1	96*!	-1	-3	-6	41	-8	-10	-9
C[C@H](CO)N1C[C@H](C)[C@@H](CN(C)Cc2ccc(Cl)c(Cl)c2)OCCCC[C@H](C)Oc2ccc(NC(=O)Nc3cccc4ccccc34)cc2C1=O	122*	-1	x	-4	111*	106*	24	16
NCCC(c1ccccc1)c1ccccc1	x	x	0	x	x	x	x	x
COc1cccc(-c2ccc3c(c2)O[C@@H](CN(C)C(=O)C2CCC2)[C@H](C)CN([C@@H](C)CO)S3(=O)=O)c1	110*	3	0	-54	97*	u	26	27*
COc1cccc(-c2ccc([C@H]3[C@@H](C#N)N(C(=O)Cc4ccccc4)[C@@H]3CO)cc2)c1	97*	-4	x	-65	110*	67	17	43*

High-throughput results: PubChem, Broad Institute
